Source: ChEMBL document CHEMBL3774374, “The Effect of Small Molecules on Sterol Homeostasis: Measuring 7-Dehydrocholesterol in Dhcr7-Deficient Neuro2a Cells and Human Fibroblasts” (J Med Chem, 2016)
Active and inactive are the calls of the source. The calls are words filed in the database; no cut-off is given here.

Columns and labels:
[1] = biological target: T1, 3-hydroxy-3-methylglutaryl-coenzyme A reductase (Mus musculus) (UniProt Q01237); assay: Inhibition of HMGCoA reductase in Dhcr7-deficient mouse Neuro2a cells assessed as decrease in 7-DHC levels at 1 uM by LC-MS/GC-MS analysis; type: cell-based
T1 sequence (whole entry): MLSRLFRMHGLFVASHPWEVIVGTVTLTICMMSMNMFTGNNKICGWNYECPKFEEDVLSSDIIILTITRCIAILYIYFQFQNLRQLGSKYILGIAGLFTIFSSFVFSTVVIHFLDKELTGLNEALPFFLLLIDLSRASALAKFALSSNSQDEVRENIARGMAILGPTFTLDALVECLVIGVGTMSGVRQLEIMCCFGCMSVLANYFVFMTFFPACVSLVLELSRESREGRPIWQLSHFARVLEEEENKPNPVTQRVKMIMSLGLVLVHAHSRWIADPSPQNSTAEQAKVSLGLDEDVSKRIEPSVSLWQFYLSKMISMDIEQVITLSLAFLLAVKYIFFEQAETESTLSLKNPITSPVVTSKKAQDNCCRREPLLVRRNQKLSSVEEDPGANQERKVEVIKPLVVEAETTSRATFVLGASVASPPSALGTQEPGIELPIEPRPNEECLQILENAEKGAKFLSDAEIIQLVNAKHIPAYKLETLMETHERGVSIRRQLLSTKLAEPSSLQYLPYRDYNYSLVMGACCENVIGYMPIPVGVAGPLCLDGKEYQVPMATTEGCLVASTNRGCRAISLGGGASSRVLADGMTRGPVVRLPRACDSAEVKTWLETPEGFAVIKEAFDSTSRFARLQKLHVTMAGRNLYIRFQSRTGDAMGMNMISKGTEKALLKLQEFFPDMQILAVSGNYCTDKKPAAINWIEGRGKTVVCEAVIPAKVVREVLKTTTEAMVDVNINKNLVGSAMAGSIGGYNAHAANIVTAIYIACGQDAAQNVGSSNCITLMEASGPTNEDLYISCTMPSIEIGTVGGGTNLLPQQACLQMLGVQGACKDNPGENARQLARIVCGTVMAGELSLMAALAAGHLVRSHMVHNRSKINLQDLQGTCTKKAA
How it was run: (§1)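 Dhcr7-deficient Neuro2a cells (13000/well, 0.5% FBS medium) on predeposited compound, 24 h at 37 °C. Hoechst-stained and imaged to count cells. Lysed in methanol containing isotope-labelled sterol standards, derivatized with PTAD 20 min at RT, then isocratic C18 UPLC-MS/SRM. Remaining extract silylated with BSTFA for GC-MS, quantified against d7-cholesterol. Follow-up runs in triplicate.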

N2a [2] = assay: Decrease in 7-DHC levels in Dhcr7-deficient mouse Neuro2a cells at 1 uM by LC-MS/GC-MS analysis; type: functional, cell-based; how it was run: as §1
[3] = biological target: T2, Delta(24)-sterol reductase (Mus musculus) (UniProt Q8VCH6); assay: Inhibition of DR24 in Dhcr7-deficient mouse Neuro2a cells assessed as decrease in 7-DHC levels at 1 uM by LC-MS/GC-MS analysis; type: cell-based; how it was run: as §1
T2 sequence (whole entry): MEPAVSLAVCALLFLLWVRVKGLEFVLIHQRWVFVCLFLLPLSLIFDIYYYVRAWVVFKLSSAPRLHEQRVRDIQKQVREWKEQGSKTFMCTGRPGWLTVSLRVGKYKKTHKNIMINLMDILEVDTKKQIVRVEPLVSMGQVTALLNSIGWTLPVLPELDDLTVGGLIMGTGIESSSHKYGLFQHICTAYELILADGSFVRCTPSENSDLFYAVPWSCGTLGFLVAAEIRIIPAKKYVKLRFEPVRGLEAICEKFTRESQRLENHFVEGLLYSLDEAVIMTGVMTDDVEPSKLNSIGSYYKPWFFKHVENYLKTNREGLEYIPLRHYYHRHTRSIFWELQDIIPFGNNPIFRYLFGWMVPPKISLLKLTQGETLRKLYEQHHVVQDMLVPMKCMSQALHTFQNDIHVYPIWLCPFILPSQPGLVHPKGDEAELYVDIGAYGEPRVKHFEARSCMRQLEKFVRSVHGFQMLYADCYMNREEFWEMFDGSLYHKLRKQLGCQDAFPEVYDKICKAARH

N2a [4] = assay: Decrease in desmosterol levels in mouse Neuro2a cells by LC-MS analysis; type: functional, cell-based
How it was run: (§2)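 Control Neuro2a cells (10000/well, 0.5% FBS) on compound, 24 h. Hoechst cell count, then methanol lysis with labelled standards (d7-7-DHC, 13C3-desmosterol, 13C3-lanosterol), PTAD derivatization 20 min at RT, UPLC-MS SRM. GC-MS of silylated extract for further sterols.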

N2a [5] = assay: Decrease in lanosterol levels in mouse Neuro2a cells by LC-MS analysis; type: functional, cell-based; how it was run: as §2
[6] = biological target: T2, Delta(24)-sterol reductase (Mus musculus); assay: Inhibition of DR24 in mouse Neuro2a cells assessed as decrease in 7-DHC levels at 1 uM by LC-MS/GC-MS analysis; type: cell-based; how it was run: as §2
[7] = biological target: T3, 3-beta-hydroxysteroid-Delta(8),Delta(7)-isomerase (Mus musculus) (UniProt P70245); assay: Inhibition of delta 8-7 isomerase in mouse Neuro2a cells assessed as decrease in 7-DHC levels at 1 uM by LC-MS/GC-MS analysis; type: cell-based; how it was run: as §2
T3 sequence (whole entry): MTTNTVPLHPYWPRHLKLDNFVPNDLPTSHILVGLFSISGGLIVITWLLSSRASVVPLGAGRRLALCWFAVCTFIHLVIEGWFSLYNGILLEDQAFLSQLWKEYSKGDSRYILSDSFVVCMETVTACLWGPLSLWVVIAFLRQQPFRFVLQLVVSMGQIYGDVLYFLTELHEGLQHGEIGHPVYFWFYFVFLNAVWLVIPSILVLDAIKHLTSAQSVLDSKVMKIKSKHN

[8] = biological target: T3, 3-beta-hydroxysteroid-Delta(8),Delta(7)-isomerase (Mus musculus); assay: Inhibition of delta 8-7 isomerase in Dhcr7-deficient mouse Neuro2a cells assessed as decrease in 7-DHC levels at 1 uM by LC-MS/GC-MS analysis; type: cell-based; how it was run: as §1
[9] = biological target: T4, Lanosterol 14-alpha demethylase (Mus musculus, UniProt Q8K0C4); assay: Inhibition of CYP51 in Dhcr7-deficient mouse Neuro2a cells assessed as decrease in 7-DHC levels at 1 uM by LC-MS/GC-MS analysis; type: cell-based
T4 sequence (Q8K0C4 whole entry): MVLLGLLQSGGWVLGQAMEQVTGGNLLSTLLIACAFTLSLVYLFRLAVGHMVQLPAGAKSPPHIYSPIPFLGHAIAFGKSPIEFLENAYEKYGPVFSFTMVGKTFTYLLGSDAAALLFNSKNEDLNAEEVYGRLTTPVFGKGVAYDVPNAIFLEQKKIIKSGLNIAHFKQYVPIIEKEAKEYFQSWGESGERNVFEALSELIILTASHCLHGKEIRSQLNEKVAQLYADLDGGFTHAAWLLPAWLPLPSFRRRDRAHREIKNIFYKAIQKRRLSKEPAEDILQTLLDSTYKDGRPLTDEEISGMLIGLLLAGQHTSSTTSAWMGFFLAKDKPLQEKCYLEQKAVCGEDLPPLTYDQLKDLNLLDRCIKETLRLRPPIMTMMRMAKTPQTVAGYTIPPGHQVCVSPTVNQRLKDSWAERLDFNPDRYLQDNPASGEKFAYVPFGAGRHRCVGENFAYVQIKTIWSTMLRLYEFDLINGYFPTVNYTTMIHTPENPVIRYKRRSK
How it was run: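 Follow-up (verification) assay in 96-well plates, run as the 384-well screen, in triplicate, at varying compound concentrations. Cells counted by Hoechst imaging, washed with PBS, then lysed in MeOH with BHT/TPP and isotope standards (d7-Chol, d7-7-DHC, 13C3-Des, 13C3-Lan). Sterols derivatised with PTAD for 20 min at RT and quantified by C18 UPLC-MS (SRM). Remaining sample silylated with BSTFA and run on GC-MS, quantified against d7-Chol.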

[10] = Cytotoxicity against human SLOS fibroblasts at 5 uM after 5 days by Cell Titer assay; type: cell-based; details: fibroblast, 120 h
Fibroblast = assay: Decrease in cholesterol levels in human SLOS fibroblasts at 10 nM after 5 days by LC-MS/GC-MS analysis; type: functional, cell-based
How it was run: (§3)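 SLOS patient skin fibroblasts (passage 8–20) grown in 96-well plates in delipidated serum with compound for 5 days; three different SLOS lines. Sterols quantified by PTAD-derivatized UPLC-MS plus GC-MS; 7-DHC expressed as percentage of untreated cells.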

[11] = biological target: T5, Delta(24)-sterol reductase (Homo sapiens) (UniProt Q15392); assay: Inhibition of DR24 in human SLOS fibroblasts assessed as decrease in 7-DHC levels at 10 nM after 5 days by LC-MS/GC-MS analysis; how it was run: as §3
T5 sequence (whole entry): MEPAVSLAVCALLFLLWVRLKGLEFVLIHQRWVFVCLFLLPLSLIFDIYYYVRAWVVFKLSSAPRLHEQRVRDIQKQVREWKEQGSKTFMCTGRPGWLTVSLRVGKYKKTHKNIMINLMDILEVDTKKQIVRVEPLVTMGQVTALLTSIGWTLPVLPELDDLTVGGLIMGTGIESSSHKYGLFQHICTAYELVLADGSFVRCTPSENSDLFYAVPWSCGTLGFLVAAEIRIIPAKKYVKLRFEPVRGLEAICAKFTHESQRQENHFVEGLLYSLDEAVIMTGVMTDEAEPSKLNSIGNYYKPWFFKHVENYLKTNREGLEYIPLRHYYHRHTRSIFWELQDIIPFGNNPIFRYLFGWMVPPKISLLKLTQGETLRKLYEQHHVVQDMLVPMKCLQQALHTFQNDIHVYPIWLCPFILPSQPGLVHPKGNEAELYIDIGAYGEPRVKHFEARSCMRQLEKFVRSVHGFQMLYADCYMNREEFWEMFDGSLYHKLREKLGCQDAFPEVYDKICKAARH

C[C@@H]1CC[C@H]2[C@@H](C)C(=O)O[C@@H]3O[C@@]4(C)CC[C@@H]1[C@]32OO4
inhibition [1]: Active

C[C@H]1c2cccc(O)c2C(=O)C2=C(O)[C@]3(O)C(=O)C(C(N)=O)=C(O)[C@@H](N(C)C)[C@@H]3[C@@H](O)[C@@H]21
Activity (N2a [2]): Active

Cc1ccc(NC(=O)c2ccc(CN3CCN(C)CC3)cc2)cc1Nc1nccc(-c2cccnc2)n1
inhibition [3]: Active

Clc1ccccc1CNC[C@H]1CC[C@H](CNCc2ccccc2Cl)CC1
Activity (N2a [4]): Active
Activity (N2a [5]): Active

O=C(CCCN1CCC(O)(c2ccc(Cl)cc2)CC1)c1ccc(F)cc1
Activity (N2a [4]): Active
Activity (N2a [5]): Active

O=C(O)C[C@H](O)C[C@H](O)/C=C/c1c(C2CC2)nc2ccccc2c1-c1ccc(F)cc1
7-DHC decrease call (active/inactive) [1]: Active
Decrease in 7-DHC levels (active/inactive call) [6]: Active
Activity (decrease in 7-DHC levels) [7]: Active

O=c1n(CCCN2CCN(c3cccc(Cl)c3)CC2)nc2ccccn12
Activity (N2a [4]): Active
Activity (N2a [5]): Active

OCCN1CCN(CCCN2c3ccccc3Sc3ccc(C(F)(F)F)cc32)CC1
inhibition [8]: Active

OCCN1CCN(CCCN2c3ccccc3Sc3ccc(Cl)cc32)CC1
inhibition [8]: Active
inhibition [3]: Active

OCCOCCN1CCN(C(c2ccccc2)c2ccc(Cl)cc2)CC1 (centres undefined)
inhibition [8]: Active

c1ccc(-c2ccc(C(c3ccccc3)n3ccnc3)cc2)cc1 (centres undefined) [BIFONAZOLE]
inhibition (INH) [9]: Active

Clc1ccccc1C(c1ccccc1)(c1ccccc1)n1ccnc1 [CLOTRIMAZOLE]
inhibition (INH) [9]: Active

Clc1ccc(COC(Cn2ccnc2)c2ccc(Cl)cc2Cl)cc1 (centres undefined) [ECONAZOLE]
inhibition (INH) [9]: Active

C[C@]12CC[C@@H]3c4ccc(O)cc4C[C@@H](CCCCCCCCC[S+]([O-])CCCC(F)(F)C(F)(F)F)[C@H]3[C@@H]1CC[C@@H]2O (some centres undefined) [FULVESTRANT]
Activity [10]: Toxic
inhibition [3]: Active
Activity (Fibroblast): inactive
inhibition [11]: Active

Clc1ccc(COC(Cn2ccnc2)c2ccc(Cl)cc2Cl)c(Cl)c1 (centres undefined) [MICONAZOLE]
inhibition (INH) [9]: Active
